Assay outcomes: PubChem, PCMD
Most compounds without a hit are left out; they make up all but 1% or so of the library.
KLK5 inh: kallikrein 5 (human) inhibition | Q9Y337 | recombinant hK5, fluorogenic AMC substrate cleavage | inhibition, % at 5 µM | 0.59% of 210,000 active | AID 873;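 active means inhibition of 40% or more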;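 further: 0% = enzyme controls without compound and 100% = no-enzyme blanks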
Target sequence (Q9Y337 67-293 limits assumed): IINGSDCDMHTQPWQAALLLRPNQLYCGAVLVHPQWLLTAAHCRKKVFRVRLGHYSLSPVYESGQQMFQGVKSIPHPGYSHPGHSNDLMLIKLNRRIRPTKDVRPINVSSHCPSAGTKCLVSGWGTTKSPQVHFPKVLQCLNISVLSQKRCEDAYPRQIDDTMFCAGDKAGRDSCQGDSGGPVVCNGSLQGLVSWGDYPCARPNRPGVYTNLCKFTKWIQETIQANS
thrombin 1536: blocks human thrombin protease activity; inhibition, % at 5 µM; alpha-thrombin, Boc-VPR-AMC fluorogenic substrate cleavage; 0.26% of 220,000 active; AID 1046; P00734;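 active means inhibition at or above 40%; inactive means inhibition below 40%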;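 further: 0% = enzyme with no compound and 100% = wells without enzyme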
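Assay system: human alpha-thrombin enzyme. Reagent: Boc-VPR-AMC substrate, 15 µM final. Compound dosing: one concentration per compound, 5 µM, with 0.2% DMSO. Incubation: room-temperature reaction. Technique: AMC fluorescence, 355/460 nm. Measure: % inhibition relative to enzyme controls and enzyme-free blanks.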
FXIa inh 1536: factor XIa (human) inhibition; purified FXIa, Boc-Glu-Ala-Arg-AMC fluorogenic substrate; inhibition, % at 5 µM; 0.14% of 220,000 active; AID 798;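 active means inhibition of at least 40%; inactive means inhibition below 40%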;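 further: fluorescence of freed AMC excited at 355 nm; 0% = enzyme without compound and 100% = no enzyme blank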
FXIIa inh 1536: factor XIIa (human) inhibition; P00748; purified FXIIa, Boc-QGR-AMC fluorogenic substrate, 2 h; 0.3% of 220,000 active; inhibition, % at 5 µM; in the data active means inhibition above about 40%;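 further: 0% = enzyme with no compound and 100% = blank without enzyme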
Numbers without * were called inactive; nt = no result given.

SMILES | KLK5 inh | thrombin 1536 | FXIa inh 1536 | FXIIa inh 1536
CCOC(=O)CN(c1cccc(C(C)=O)c1)S(C)(=O)=O | 44* | 6 | -5 | 20
O=C1c2ccccc2C(Nc2ccc3c(c2)OCCO3)N1c1ccccn1 (stereo not given) | 51* | 9 | 0 | 13
Cn1c(SCC(=O)c2ccc3c(c2)NC(=O)CO3)nc2ccccc21 | 38 | 53* | 25 | 22
COCCCn1cc(C(=O)c2ccccc2OCC(=O)Nc2cccc(F)c2)cc(C#N)c1=O | -4 | 10 | -6 | 2
O=C(NN=C1CCCCCC1)c1cn(-c2ccccc2)nc1-c1ccccc1 | 28 | 100* | 14 | 16
CCC(C)NCCOc1ccc(C)cc1[N+](=O)[O-] (stereo not given) | nt | 41* | 12 | 23
COC(=O)c1ccccc1NC(=O)CSCC(=O)Nc1ccc(F)cc1 | -14 | 0 | 4 | 18
COc1ccccc1NC(=O)c1sc2ncn(Cc3ccc(C)cc3)c(=O)c2c1C | 30 | 99* | 29 | 17
CCCOc1ccc(OCCNC2CCCC2)cc1 | 74* | 23 | 38 | 9
CCCCSc1nc2c(cc1C#N)CCC2 | 104* | 14 | 5 | 2
O=C(Nc1nc2c(s1)CCCC2)c1cccs1 | -1 | -5 | 1 | 12
CCc1ccc(NC2CC(=O)N(c3ccc(OC)cc3OC)C2=O)cc1 (stereo not given) | -21 | 43* | -18 | -4
COc1ccc2c(c1)CCc1c(C(=O)NCc3ccc(F)cc3)noc1-2 | -7 | -3 | 6 | 49*
CNC(=S)/N=C/NOCc1ccc(Cl)cc1Cl | -6 | -3 | -4 | 5
CC(C)(C)NC(=S)NCC1CC1 | 5 | -4 | 0 | 5
Cc1nnc(Sc2cc(C(=O)NC3CC3)c3ccccc3n2)s1 | -2 | -3 | -2 | 9
CCOC(=O)c1cn(Cc2ccccc2)nn1 | -5 | -6 | 36 | 50*
OC1(c2cccc(C(F)(F)F)c2)CCN(Cc2nnnn2Cc2ccccc2)CC1 | -4 | -3 | -2 | 5
Cn1c(C(=O)N2CCCC2)cc2c(=O)n(C)c3ccccc3c21 | -1 | 0 | 4 | 17
COc1cc(Cl)c(C)cc1NC(=O)CSc1cc(Cl)ccc1Cl | -6 | -8 | 1 | 5
Cc1ccc(O)c(C2=NOC(O)(C(F)(F)F)C2)c1 (stereo not given) | -8 | -1 | 6 | 14
CN1C(=O)/C(=C2\SC(=S)N(C(CCC(=O)O)C(=O)O)C2=O)c2ccccc21 (stereo not given) | 64* | 104* | 13 | 11
O=C(CS(=O)(=O)c1cccc(Cl)c1)Nc1ccccc1Cl | 2 | -2 | -8 | 2
C=CCn1c(Cc2cccs2)nnc1SCC(=O)Nc1ccc(OC)c(OC)c1 | -7 | 3 | -1 | 20
CCOC(=O)c1c(NC(=O)C2C3CCC(O3)C2C(=O)O)sc2c1CCCC2 (stereo not given) | 3 | -7 | -1 | 7
SMILES | KLK5 inh | thrombin 1536 | FXIa inh 1536 | FXIIa inh 1536
O=c1[nH]c2cc3c(cc2cc1CN(Cc1nnnn1CC1CCCO1)C1CCCC1)OCO3 (stereo not given) | -3 | 0 | 5 | 10
COc1ccc(C(=O)O)cc1S(N)(=O)=O | -4 | -2 | -5 | 5
CN(C)S(=O)(=O)c1ccc(Cl)c(NC(=O)COC(=O)C2CSC3(C)CCC(=O)N23)c1 (stereo not given) | -19 | 1 | 5 | 8
Cc1ccc(C(C(=O)NC(C)(C)C)N(Cc2ccccc2)C(=O)c2snc(C(N)=O)c2N)o1 (stereo not given) | -3 | -8 | -6 | 4
CCCNS(=O)(=O)c1cccc(C(=O)NC2CCCc3ccccc32)c1 (stereo not given) | -11 | 1 | -1 | -4
COc1ccc(CCNS(=O)(=O)c2cccc(C(=O)O)c2)cc1OC | -3 | -3 | -3 | 2
COc1ccc(/C=C2/SC(=S)N(n3c(C)ccc3C)C2=O)cc1 | -14 | -8 | 1 | 84*
CCOC(=O)c1[nH]c2cc(OC)c(OC)cc2c1NC(=O)CN1CCN(c2ccc(OC)cc2)C(C)C1 (stereo not given) | -28 | -4 | 2 | 2
C/C(=N\NC(=S)NCc1ccccc1)c1ccccc1 | -6 | 1 | 9 | 14
CC(C)Sc1nc(SCC(=O)NCc2ccco2)c2c3c(sc2n1)COC(C)(C)C3 | 55* | 32 | 7 | 14
CCOC(=O)c1cc(-c2ccc(C)cc2)n(CC(=O)NCc2ccco2)c1C | 54* | 12 | 7 | 29
CC1Cn2c(nnc2-c2ccccc2O)S1 (stereo not given) | -6 | -2 | 4 | 8
CC1(C)CC(=O)c2cnc(NC(=O)CCc3ccccc3)nc2C1 | 86* | 14 | 12 | 26
Cn1cc(C(=O)NCc2ccc(F)cc2)c(=O)c2cc(S(=O)(=O)N3CCCCC3)ccc21 | -9 | 3 | -6 | 0
Cc1ccc(C(=O)N/C(=C/c2ccc(-c3cccc([N+](=O)[O-])c3)o2)C(=O)NC(C)(C)C)cc1 | -13 | -7 | 33 | 43*
COc1ccc(C(C(=O)NC(C)(C)C)N(C(=O)Cn2nnc3ccccc32)c2cccc(C(C)=O)c2)cc1O (stereo not given) | -2 | -1 | -1 | 9
